Test results published in ChEMBL document CHEMBL4613319, “Novel Dithiolane-Based Ligands Combining Sigma and NMDA Receptor Interactions as Potential Neuroprotective Agents” (ACS Med Chem Lett, 2020).
pKi: −log10 of the molar value. The source made the active and inactive calls. The calls are words filed in the database; no cut-off is given here.

Columns and labels:
[1] = molecular target: Sigma intracellular receptor 2 (Homo sapiens, UniProt Q5BJF2); assay: Displacement of [3H]-ditolylguanidine from human Sigma 2 receptor by radioligand displacement assay
Method in brief: (§1)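 Radioligand displacement with [3H]-ditolylguanidine as the S2R label. Cold (+)-pentazocine is included to mask S1R sites. Results are reported as Ki.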

[2] = molecular target: Sigma non-opioid intracellular receptor 1 (Homo sapiens, UniProt Q99720); assay: Displacement of [3H]-pentazocine from human Sigma 1 receptor by radioligand displacement assay
Method in brief: (§2)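 S1R labelled selectively with [3H]-(+)pentazocine in a radioligand displacement assay. Affinity is expressed as inhibition constant (Ki).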

SH-SY5Y [3] = assay: Neuroprotective activity against NMDA-induced cell death in human SH-SY5Y cells at 5 uM incubated for 24 hrs by MTT assay; assay type: functional, cell-based
Method in brief: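 SH-SY5Y neuroblastoma cells are incubated 24 h with NMDA 250 μM and compound at 0.1, 0.5, 1.0 or 5.0 μM. Memantine serves as positive control. Read-out is % cell viability, mean ± SD of three independent experiments.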

SH-SY5Y [4] = assay: Neuroprotective activity against NMDA-induced cell death in human SH-SY5Y cells at 0.5 to 1 uM incubated for 24 hrs by MTT assay relative to control; assay type: functional
SH-SY5Y [5] = assay: Neuroprotective activity against rotenone-induced cell death in human SH-SY5Y cells at 5 uM in presence of PB212 incubated for 24 hrs by MTT assay; assay type: functional, cell-based
Method in brief: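 SH-SY5Y cells receive rotenone 25 μM plus the S1R antagonist PB212 (5 μM) and compound at 1.0 or 5.0 μM. Output is % cell viability, mean ± SD of three independent experiments.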

SH-SY5Y [6] = assay: Neuroprotective activity against rotenone-induced cell death in human SH-SY5Y cells at 5 uM incubated for 24 hrs by MTT assay; assay type: functional, cell-based
Method in brief: (§3)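 Rotenone 25 μM is the toxic insult to SH-SY5Y cells, with test compound at 1.0 or 5.0 μM. Protection is reported as % cell viability, mean ± SD of three independent experiments.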

SH-SY5Y [7] = assay: Neuroprotective activity against oligomycin-induced cell death in human SH-SY5Y cells at 5 uM incubated for 24 hrs by MTT assay relative to control; assay type: functional
Method in brief: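 SH-SY5Y cells were exposed to oligomycin (2.5 μM) as the toxic stimulus in the presence of test compound. Protection was scored as % cell viability.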

[8] = molecular target: Sigma non-opioid intracellular receptor 1 (Cavia porcellus, UniProt Q60492); assay: Displacement of [3H](+)-pentazocine from sigma 1 receptor in guinea pig brain cortex membranes after 150 mins by scintillation counting analysis; assay type: cell membranes; method in brief: as §2
Cavia porcellus = organism: Cavia porcellus; assay: Selectivity index, ratio of Ki for sigma 1 receptor in guinea pig brain cortex membranes to Ki for sigma 2 receptor in guinea pig brain cortex membranes; assay type: cell membranes
SH-SY5Y [9] = assay: Neuroprotective activity against rotenone-induced cell death in human SH-SY5Y cells at 1 uM incubated for 24 hrs by MTT assay; assay type: functional, cell-based; method in brief: as §3
[10] = Displacement of [3H][…]-DTG from sigma 2 receptor in guinea pig brain cortex membranes after 150 mins by liquid scintillation counter method; assay type: cell membranes, Cavia porcellus; method in brief: as §1
SH-SY5Y [11] = assay: Neuroprotective activity against NMDA-induced cell death in human SH-SY5Y cells at 0.1 uM in presence of PB212 incubated for 24 hrs by MTT assay; assay type: functional, cell-based
Method in brief: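 SH-SY5Y cells are exposed to NMDA 250 μM together with compound at 0.1 μM. This is done with and without the S1R antagonist PB212 (5 μM). Data are % cell viability, mean ± SD of three independent experiments.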

SH-SY5Y [12] = assay: Neuroprotective activity against NMDA-induced cell death in human SH-SY5Y cells at 0.1 to 0.5 uM incubated for 24 hrs by MTT assay relative to control; assay type: functional
[13] = molecular target: T1, Glutamate NMDA receptor (Rattus norvegicus) (UniProt P35439+Q00959+Q00960+Q00961+Q62645+Q8VHN2+Q9R1M7); assay: Negative allosteric modulator of NMDA receptor assessed as NMDA-induced current in Sprague-Dawley rat Primary cortical neuron at 0.1 uM by whole cell patch clamp method relative to control; assay type: cell-based; settings: Cortical neurone
Method in brief: (§4)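 Whole-cell patch clamp on cortical neurons in primary culture. Currents are evoked by NMDA 100 μM plus glycine 1 μM, with the compound applied at increasing concentrations. The effect is expressed as % of the control current, mean ± SE of n cells.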

[14] = molecular target: T1, Glutamate NMDA receptor (Rattus norvegicus); assay: Negative allosteric modulator of NMDA receptor assessed as NMDA-induced current in Sprague-Dawley rat Primary cortical neuron at 1 uM by whole cell patch clamp method relative to control; assay type: cell-based; settings: Cortical neurone; method in brief: as §4
[15] = molecular target: T1, Glutamate NMDA receptor (Rattus norvegicus); assay: Negative allosteric modulator of NMDA receptor assessed as NMDA-induced current in Sprague-Dawley rat Primary cortical neuron at 10 uM by whole cell patch clamp method relative to control; assay type: cell-based; settings: Cortical neurone; method in brief: as §4

Sigma intracellular receptor 2, sequence (Q5BJF2 whole entry): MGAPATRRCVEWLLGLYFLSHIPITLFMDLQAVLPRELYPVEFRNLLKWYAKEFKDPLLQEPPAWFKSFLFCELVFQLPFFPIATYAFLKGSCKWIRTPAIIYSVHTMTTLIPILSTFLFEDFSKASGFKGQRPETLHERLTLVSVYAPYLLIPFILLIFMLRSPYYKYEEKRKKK
Sigma non-opioid intracellular receptor 1 (Homo sapiens, UniProt Q99720), sequence (Q99720 whole entry): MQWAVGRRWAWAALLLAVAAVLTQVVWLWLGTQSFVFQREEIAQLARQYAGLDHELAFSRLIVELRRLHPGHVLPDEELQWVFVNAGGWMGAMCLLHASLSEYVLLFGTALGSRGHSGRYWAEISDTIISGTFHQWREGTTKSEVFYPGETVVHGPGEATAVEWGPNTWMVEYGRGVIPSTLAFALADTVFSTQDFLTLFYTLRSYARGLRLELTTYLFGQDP
Sigma non-opioid intracellular receptor 1 (Cavia porcellus, UniProt Q60492), sequence (Q60492 whole entry): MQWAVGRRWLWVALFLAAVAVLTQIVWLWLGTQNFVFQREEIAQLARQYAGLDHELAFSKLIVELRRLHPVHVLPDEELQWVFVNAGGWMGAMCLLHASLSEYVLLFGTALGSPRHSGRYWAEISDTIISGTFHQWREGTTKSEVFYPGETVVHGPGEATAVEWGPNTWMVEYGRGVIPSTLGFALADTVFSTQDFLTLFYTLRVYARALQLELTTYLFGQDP

pKi [1] | pKi [2] | Compound | also measured
6.80 | 6.71 | c1ccc(CC2CCN(C[C@H]3CS[C@@]4(CCCCc5ccccc54)S3)CC2)cc1 | 
7.19 | 6.97 | c1ccc(CC2CCN(C[C@H]3CS[C@]4(CCc5ccccc54)S3)CC2)cc1 | 
 |  | CC12CC3CC(C)(C1)CC(N)(C3)C2 | Activity (SH-SY5Y [3]): inactive
7.06 | 7.28 | c1ccc(CC2CCN(C[C@@H]3CS[C@@]4(CCCc5ccccc54)S3)CC2)cc1 | 
 |  | O=C(O)C(=O)O.c1ccc(CN2CCN(CC3CSC4(CCCCC4)O3)CC2)cc1 (configuration not stated) | Activity (SH-SY5Y [5]): inactive; Activity (SH-SY5Y [6]): Active; Activity (SH-SY5Y [7]): >60%; pKi [8]: 8.89; Ratio Ki (Cavia porcellus): 72; Activity (SH-SY5Y [9]): Active; Activity (SH-SY5Y [4]): 72 - 75%; Activity (SH-SY5Y [3]): inactive; pKi [10]: 7.04
7.52 | 7.15 | c1ccc(CC2CCN(C[C@@H]3CS[C@]4(CCc5ccccc54)S3)CC2)cc1 | 
8.52 | 8.38 | c1ccc(CC2CCN(CC3CSC4(CCCC4)S3)CC2)cc1 (configuration not stated) | 
6.74 | 8.27 | CC1(C)OCC(CN2CCN(Cc3ccccc3)CC2)O1 (configuration not stated) | 
7.07 | 7.17 | C[C@]1(c2ccccc2)SC[C@H](CN2CCC(Cc3ccccc3)CC2)S1 | 
7.15 | 7.27 | c1ccc(CC2CCN(CC3CSC4(S3)c3ccccc3-c3ccccc34)CC2)cc1 (configuration not stated) | 
8.09 | 8.77 | c1ccc(CC2CCN(CC3CSC4(CCCCCC4)S3)CC2)cc1 (configuration not stated) | 
 |  | O=C(O)C(=O)O.c1ccc(CN2CCN(CC3COC4(CCCCC4)O3)CC2)cc1 (configuration not stated) | Activity (SH-SY5Y [5]): inactive; Activity (SH-SY5Y [6]): Active; Activity (SH-SY5Y [12]): >85%; inhibition [13]: 34%; Ratio Ki (Cavia porcellus): 47; Activity (SH-SY5Y [9]): Active; inhibition [14]: 18%; Activity (SH-SY5Y [3]): inactive; pKi [10]: 7.46; inhibition [15]: 110%
8.48 | 9.22 | CC1(C)SCC(CN2CCN(Cc3ccccc3)CC2)S1 (configuration not stated) | 
 |  | O=C(O)C(=O)O.c1ccc(CC2CCN(CC3CSC4(CCCCC4)S3)CC2)cc1 (configuration not stated) | Activity (SH-SY5Y [5]): inactive; Activity (SH-SY5Y [12]): >85%; pKi [8]: 7.92; Activity (SH-SY5Y [9]): Active; Activity (SH-SY5Y [3]): inactive; pKi [10]: 8.30
7.03 | 6.89 | c1ccc(CC2CCN(C[C@@H]3CS[C@]4(CCCc5ccccc54)S3)CC2)cc1 | 
6.97 | 7.17 | c1ccc(CC2CCN(C[C@@H]3CS[C@@]4(CCCCc5ccccc54)S3)CC2)cc1 | 
9.23 | 8.70 | CC1(C)SCC(CN2CCC(Cc3ccccc3)CC2)S1 (configuration not stated) | 
8.21 | 9.22 | CC1(C)OCC(CN2CCC(Cc3ccccc3)CC2)O1 (configuration not stated) | 
7.20 | 7.12 | C[C@]1(c2ccccc2)SC[C@@H](CN2CCC(Cc3ccccc3)CC2)S1 | 

Compound | pKi [1] | pKi [2] | also measured
O=C(O)C(=O)O.c1ccc(CC2CCN(CC3CSCS3)CC2)cc1 (configuration not stated) | 7.92 | 9.30 | Activity (SH-SY5Y [4]): 72 - 75%; Activity (SH-SY5Y [3]): inactive
O=C(O)C(=O)O.O=C(O)C(=O)O.c1ccc(CN2CCN(CC3CSCS3)CC2)cc1 (configuration not stated) | 7.05 | 8.68 | Activity (SH-SY5Y [11]): inactive; Activity (SH-SY5Y [5]): inactive; Activity (SH-SY5Y [12]): >85%; Activity (SH-SY5Y [9]): Active; Activity (SH-SY5Y [3]): inactive
